Source: ChEMBL document CHEMBL4680125, “Synthesis and bioevaluation of 1-phenylimidazole-4-carboxylic acid derivatives as novel xanthine oxidoreductase inhibitors” (Eur J Med Chem, 2020)
Calls of active or inactive are those of the source. No cut-off for these calls is given here.

Legend:
[1] = biological target: Xanthine dehydrogenase/oxidase (Bos taurus, UniProt P80457); experiment: Inhibition of bovine xanthine oxidase assessed as reduction in uric acid formation using xanthine as substrate incubated for 3 mins by microplate assay
[2] = tested on: Mus musculus; experiment: Hypouricemic activity in ICR mouse model of xanthine/potassium oxonate-induced long term hyperuricemia assessed as decrease in serum uric acid level at 5 mg/kg, ig qd treated subsequently for 7 days relative to control; format: functional, organism-based; conditions: time 7.0 day
How it was run: (§1)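 Long-term model in ICR mice: potassium oxonate 250 mg/kg s.c. plus hypoxanthine 150 mg/kg i.p. at 9:00 AM, once daily for 7 days. Compound dosed intragastrically at 5 mg/kg (0.5% CMC-Na suspension) at 10:00 AM for 7 days. Serum obtained by centrifugation at 4000 r/min for 10 min and stored at −80 °C. Uric acid, creatinine and urea nitrogen measured with diagnostic kits; n = 8.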

[3] = Toxicity in ICR mouse model of xanthine/potassium oxonate-induced hyperuricemia assessed as urea nitrogen level at 5 mg/kg, ig qd treated subsequently for 7 days relative to control; format: organism-based; conditions: in vivo, po, 168 h, time 7 day; how it was run: as §1
[4] = tested on: Mus musculus; experiment: Hypouricemic activity in ICR mouse model of xanthine/potassium oxonate-induced acute hyperuricemia assessed as decrease in serum uric acid level at 5 mg/kg, ig measured after 4 hrs relative to control; format: functional, organism-based
How it was run: (§2)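 ICR mice (18–22 g), acclimatized ≥1 week. Acute hyperuricemia induced by potassium oxonate 250 mg/kg s.c. plus hypoxanthine 400 mg/kg i.p., both in saline. Baseline tail blood taken at 1 h, then compound given intragastrically at 5 mg/kg as a suspension in 0.5% CMC-Na; model group received vehicle. […] Mean ± S.D.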

[5] = Toxicity in ICR mouse model of xanthine/potassium oxonate-induced hyperuricemia assessed as creatinine level at 5 mg/kg, ig qd treated subsequently for 7 days relative to control; format: organism-based; conditions: in vivo, po, 168 h, time 7 day; how it was run: as §1
[6] = tested on: Mus musculus; experiment: Hypouricemic activity in ICR mouse model of xanthine/potassium oxonate-induced acute hyperuricemia assessed as decrease in serum uric acid level at 5 mg/kg, ig relative to control; format: functional, organism-based; conditions: TDE = time-dependent effect; how it was run: as §2

Chain of Xanthine dehydrogenase/oxidase (P80457 whole entry): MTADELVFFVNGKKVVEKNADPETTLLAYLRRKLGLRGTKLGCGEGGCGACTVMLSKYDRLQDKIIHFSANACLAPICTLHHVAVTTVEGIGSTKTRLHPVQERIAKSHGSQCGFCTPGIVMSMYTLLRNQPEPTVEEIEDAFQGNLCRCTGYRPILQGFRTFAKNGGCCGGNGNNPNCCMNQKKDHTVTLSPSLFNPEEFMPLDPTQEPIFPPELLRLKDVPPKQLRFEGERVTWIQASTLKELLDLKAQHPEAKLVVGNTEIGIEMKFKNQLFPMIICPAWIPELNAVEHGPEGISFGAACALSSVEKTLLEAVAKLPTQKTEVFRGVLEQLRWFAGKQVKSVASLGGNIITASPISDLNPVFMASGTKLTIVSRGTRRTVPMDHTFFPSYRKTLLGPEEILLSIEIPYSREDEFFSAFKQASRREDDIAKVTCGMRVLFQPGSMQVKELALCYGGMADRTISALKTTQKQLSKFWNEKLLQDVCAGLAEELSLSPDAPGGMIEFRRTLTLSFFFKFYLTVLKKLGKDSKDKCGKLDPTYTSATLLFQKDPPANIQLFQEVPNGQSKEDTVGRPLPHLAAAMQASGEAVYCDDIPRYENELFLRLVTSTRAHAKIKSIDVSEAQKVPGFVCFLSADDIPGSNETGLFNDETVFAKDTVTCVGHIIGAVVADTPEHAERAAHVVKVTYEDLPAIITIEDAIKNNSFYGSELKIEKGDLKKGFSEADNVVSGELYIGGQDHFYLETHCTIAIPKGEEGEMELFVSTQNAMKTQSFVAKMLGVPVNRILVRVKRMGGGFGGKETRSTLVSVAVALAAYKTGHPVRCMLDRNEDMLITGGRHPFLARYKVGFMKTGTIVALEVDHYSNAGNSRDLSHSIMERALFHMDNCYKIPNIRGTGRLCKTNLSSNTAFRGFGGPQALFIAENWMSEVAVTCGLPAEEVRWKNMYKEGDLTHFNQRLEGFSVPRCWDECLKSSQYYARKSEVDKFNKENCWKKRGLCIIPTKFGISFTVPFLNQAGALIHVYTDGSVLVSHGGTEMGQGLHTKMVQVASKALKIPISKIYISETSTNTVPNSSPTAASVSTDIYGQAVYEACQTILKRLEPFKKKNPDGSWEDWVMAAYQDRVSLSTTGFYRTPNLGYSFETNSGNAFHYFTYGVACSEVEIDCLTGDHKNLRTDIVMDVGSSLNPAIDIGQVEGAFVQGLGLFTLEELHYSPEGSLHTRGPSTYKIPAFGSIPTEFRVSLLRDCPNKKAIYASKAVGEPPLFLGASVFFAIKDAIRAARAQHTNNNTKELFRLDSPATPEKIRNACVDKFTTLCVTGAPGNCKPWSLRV

Row | SMILES | IC50 [1] | further results
1 | CC(C)COc1ccc(-c2cn(C)c(C(=O)O)n2)cc1C#N | 2.16 µM | –
2 | CC(C)Oc1ccc(-c2c[nH]c(C(=O)O)n2)cc1C#N | 0.75 µM | –
3 | N#Cc1cc(-n2cnc(C(=O)O)c2)ccc1OC1CCCCC1 | 0.0474 µM | –
4 | CCOc1ccc(-c2c[nH]c(C(=O)O)n2)cc1C#N | 0.948 µM | –
5 | CCOc1ccc(-n2cnc(C(=O)O)c2)cc1C#N | 0.226 µM | –
6 | CC(C)COc1ccc(-n2cnc(C(=O)O)c2)cc1C#N | 0.0945 µM | –
7 | COc1cccc(-c2ccc(-n3cnc(C(=O)O)c3)cc2C#N)c1 | 0.0744 µM | –
8 | CCC(C)Oc1ccc(-n2cnc(C(=O)O)c2)cc1C#N (configuration not stated) | 0.0739 µM | –
9 | CCC(CC)Oc1ccc(-n2cnc(C(=O)O)c2)cc1C#N | 0.0406 µM | –
10 | CC(C)COc1ccc(-c2c[nH]c(C(=O)O)n2)cc1C#N | 0.51 µM | –
11 | N#Cc1cc(-c2c[nH]c(C(=O)O)n2)ccc1OC1CCCC1 | 0.387 µM | –
12 | N#Cc1cc(-n2cnc(C(=O)O)c2)ccc1N1CCCCC1 | 0.0556 µM | –
13 | N#Cc1cc(-n2cnc(C(=O)O)c2)ccc1OC1CCCC1 | 0.063 µM | –
14 | CC(C)(C)COc1ccc(-n2cnc(C(=O)O)c2)cc1C#N | 0.0679 µM | –
15 | N#Cc1cc(-n2cnc(C(=O)O)c2)ccc1N1CCCC1 | 0.0341 µM | –
16 | CC(C)(C)c1ccc(-c2ccc(-n3cnc(C(=O)O)c3)cc2C#N)cc1 | 0.0072 µM | Activity [2]: Active; Activity [3]: Toxic; Activity [4]: Active; Activity [5]: Toxic; Activity [6]: Tde
17 | N#Cc1cc(-n2cnc(C(=O)O)c2)ccc1N1CCCCCCC1 | 0.008 µM | Activity [2]: Active; Activity [3]: Toxic; Activity [4]: Active; Activity [5]: Toxic; Activity [6]: Tde
18 | CCC(CC)COc1ccc(-n2cnc(C(=O)O)c2)cc1C#N | 0.0298 µM | –
19 | CC(C)Oc1ccc(-n2cnc(C(=O)O)c2)cc1C#N | 0.198 µM | –
20 | CC(C)CN(C)c1ccc(-n2cnc(C(=O)O)c2)cc1C#N | 0.0271 µM | –
21 | CC1CCN(c2ccc(-n3cnc(C(=O)O)c3)cc2C#N)CC1 | 0.0305 µM | –
22 | COc1ccc(-c2ccc(-n3cnc(C(=O)O)c3)cc2C#N)cc1 | 0.0345 µM | –
